Assay results of several laboratories.
Each line is one published result; the experiments were not run side by side. pIC50: −log10 of the molar value.
PFF0160c: Dihydroorotate dehydrogenase (quinone), mitochondrial (PFF0160c, Plasmodium falciparum, UniProt Q08210)
PFF0160c E182D: Dihydroorotate dehydrogenase (quinone), mitochondrial (PFF0160c, Plasmodium falciparum, UniProt Q08210, E182D)

SMILES	target	test	pIC50
Cc1nc(NC2CCc3cc(Cl)ccc3C2)c2c(C)noc2n1 (stereo not shown)	PFF0160c	enzyme activity, inhibitor, absorbance	6.92
CC(=O)c1c(Nc2c(C)cc(C)cc2C)oc(C)cc1=O	PFF0160c E182D	enzyme activity, inhibitor, absorbance	6.18
Cc1nc(NC2CCc3cc(Br)ccc3C2)c2c(C)noc2n1 (stereo not shown)	PFF0160c	enzyme activity, inhibitor, absorbance	6.28
CC[C@H]1NC(=O)[C@@H]2CSC(=N2)[C@@H](Cc2ccccc2)N(C)C(=O)[C@@H]2CCCN2C(=O)[C@H](C(C)C)N(C)C(=O)[C@H](Cc2ccccc2)OC(=O)[C@H](C)[C@@H](C)NC(=O)[C@@H]([C@@H](C)O)NC(=O)[C@@H](CC(C)C)N(C)C(=O)[C@@H]2CSC1=N2	Vitamin K-dependent protein C (PROC, Homo sapiens, UniProt P04070)	enzyme activity, inhibitor	4.10
O=S(=O)(O)c1nc2ccccc2[nH]1	racE (Bacillus subtilis, UniProt P94556, N75L)	enzyme activity, inhibitor, absorbance	3.70
CC(c1ccc(Cl)c(Cl)c1)c1nn2c(-c3ccccc3F)nnc2s1 (stereo not shown)	PFF0160c	enzyme activity, inhibitor, absorbance	6.27
Cc1noc2nc(C(F)(F)F)nc(Nc3ccc(C(F)(F)F)cc3)c12	PFF0160c	enzyme activity, inhibitor, absorbance	6.21
CNC(=O)[C@H](C)NC(=O)c1[nH]cc(Cc2ccc(C(F)(F)F)nc2)c1C	PFF0160c	enzyme activity, inhibitor, absorbance	4.41
Cc1nc(Nc2ccc(C(F)(F)F)nc2)c2c(C)noc2n1	PFF0160c	enzyme activity, inhibitor, absorbance	6.82
O=C(CCCC(=O)N1CCN(C(=O)c2cc(Cc3n[nH]c(=O)c4ccccc34)ccc2F)CC1)NCCNC(=O)C1CC2C=CC1C2 (stereo not shown)	Poly [ADP-ribose] polymerase 1 (PARP1, Homo sapiens, UniProt P09874)	enzyme activity, inhibitor	8.00
Cc1nc(C(C)NC(=O)c2[nH]cc(Cc3ccc(C(F)(F)F)nc3)c2C)c[nH]1 (stereo not shown)	PFF0160c	enzyme activity, inhibitor, absorbance	5.89
Cc1cc(Nc2ccc(C)c(Cl)c2)n2nc(C(F)(F)F)nc2n1	PFF0160c	enzyme activity, inhibitor, absorbance	7.54
Cc1c(Cc2ccc(C(F)(F)F)nc2)c[nH]c1C(=O)N[C@@H](C)C(N)=O	PFF0160c	enzyme activity, inhibitor, absorbance	< 4.00
O=C(Nc1ccccc1)OCC(CN1CCCCC1)OC(=O)Nc1ccccc1 (stereo not shown)	Kappa-type opioid receptor (OPRK1, Homo sapiens, UniProt P41145)	ligand displacement, radioligand	5.85
Cc1c(Cc2ccc(C(F)(F)F)nc2)c[nH]c1C(=O)NC(C)c1nc[nH]n1 (stereo not shown)	PFF0160c	enzyme activity, inhibitor, absorbance	< 4.00
CC1CN(Cc2ccc(-c3ccc(C(=O)NCC4CCCO4)cn3)cc2)CC(C)O1 (stereo not shown)	PFF0160c E182D	enzyme activity, inhibitor, absorbance	5.48
CCCCCNC(=N)N/N=C/c1c[nH]c2ccc(OC)cc12	5-hydroxytryptamine receptor 2A (HTR2A, Homo sapiens, UniProt P28223)	calcium signal, antagonist, fluorescence	5.82
Cc1nc(Nc2ccc(S(F)(F)(F)(F)F)cc2)c2c(C(F)(F)F)noc2n1	PFF0160c	enzyme activity, inhibitor, absorbance	7.37
CN(C)S(=O)(=O)c1ccc(Sc2ccccc2)c(C(=O)N2CCCC(C(N)=O)C2)c1 (stereo not shown)	PFF0160c E182D	enzyme activity, inhibitor, absorbance	5.59
